In paper PMC6664420 (Drug Design, Development and Therapy, 2019):

Columns and labels:
[1] = rats; ref Investigator's brochure, unpublished data; cited from earlier work
[2] = no method or reference given; cited from earlier work
[3] = cited from earlier work
[4] = Safety and tolerability after a single oral dose in healthy volunteers; assay type: in vivo, human
Summary of the method: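 Single-dose, double-blind, placebo-controlled (8:2 active:placebo) escalation in healthy men; tolerability through 48 h post-dose decided escalation. Monitoring covered AEs, physical exam, vital signs, 12-lead ECG, clinical laboratory tests, protein electrophoresis, and continuous pulse oximetry for 4 h post-dose. QTcmax and ΔQTcmax per dose group were compared with placebo by ANOVA and Dunnett's test, P<0.05.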

[5] = tested on: Streptococcus pneumonia; conditions: ref Investigator's brochure, unpublished data; cited from earlier work
[6] = mice model; no method or reference given; cited from earlier work
[7] = tested on: hERG current; conditions: preclinical study; ref Investigator's brochure, unpublished data; cited from earlier work
[8] = tested on: Gram-negative pathogens; conditions: ref Investigator's brochure, unpublished data; cited from earlier work
[9] = Pharmacokinetics after a single oral dose in healthy volunteers; assay type: in vivo, human
Summary of the method: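 Healthy men aged 20–50 y received a double-blind single oral dose of test compound mesylate (40–1280 mg) fasted; at 640 mg, dosing was repeated fed in period 2. Plasma was sampled from predose to 48 h, and urine was collected over 0–6, 6–12, 12–24 and 24–48 h. Analysis was UPLC-MS/MS, positive mode. Non-compartmental: linear-up/log-down AUC0-t. Dose proportionality used 95% CI of log-log slope. Food effect used a mixed-model GMR with 90% CI.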

[10] = all groups, total includes 1 placebo case per Table 2

## CC(C)(C)[C@H](NC(=O)[C@H](CC1CCCC1)CN(O)C=O)C(=O)N1CCC(NCc2cc(F)c(F)cc2F)CC1 [IDP-73152]
[1]
  distribution coefficient of the liver: approximately 6.0
  distribution coefficient of the lung: ~3.5
[2]
  bound to plasma protein: 95.4%
[3]
  in vitro antimicrobial activity, minimal inhibitory concentration (MIC): comparable to that of linezolid and vancomycin
[4]; 160 mg, N=8
  Incidence of drug-related AE: Diarrhoea: 1
  Incidence of drug-related AE: Nausea: 1
[4]; 320 mg, N=8
  Incidence of drug-related AE: Abdominal pain: 1
  Incidence of drug-related AE: Epigastric discomfort: 1
[4]; 640 mg, fasted state, N=8
  Incidence of drug-related AE: Abdominal discomfort: 1
[4]; 1280 mg, N=8
  Incidence of drug-related AE: Headache: 1
  Incidence of drug-related AE: Nausea: 4
[4]; all dose groups
  severity of AEs: mild severity and not serious
[4]; [10]
  drug-related headache, total: 2 cases
  drug-related nausea, total: 6 cases
[4]; single oral dose of up to 1280 mg
  tolerability: well tolerated
[5]
  PK/PD dependence of the antibiotic effect: AUC-dependent
[6]
  mean tmax: 30 min
  terminal half-life: 1.05 h
  volume of distribution: 1.71 L/kg
[7]
  inhibition of the hERG current: concentration-dependent inhibition
[8]
  MIC against Gram-negative pathogens: unfavorable MIC value
[9]; 640 mg, fed vs fasted, P=0.779
  effect of food on terminal half-life: not affected by food intake
[9]; 640 mg, high-fat meal
  GMR (with 90% CI) of AUC0-t, fed vs fasted: 0.862 (0.811–0.917)
  GMR (with 90% CI) of Cmax, fed vs fasted: 0.638 (0.563–0.723)
[9]; 640 mg, high-fat meal, fed vs fasted
  decrease of Cmax by food: 36.2%
[9]; 640 mg, high-fat meal, fed vs fasted, listed as IDP-73152 mesylate
  decrease of Cmax by food: 36%
[9]; all dose ranges (40–1280 mg)
  dose proportionality of AUC0-t: more than dose-proportional
[9]; range of 40–320 mg
  dose proportionality of AUC0-t: dose-proportional
[9]; single dose of 1280 mg, 12 hrs post-dose
  plasma level relative to MIC: above MIC level
